Source: ChEMBL document CHEMBL5107950, “Structure-based design of haloperidol analogues as inhibitors of acetyltransferase Eis from Mycobacterium tuberculosis to overcome kanamycin resistance” (RSC Med Chem, 2021)
Values after ≈ are worked out from the molar mass of the structure shown.

Legend:
[1] = biological target: T1, N-acetyltransferase Eis (Mycobacterium tuberculosis (strain ATCC 25618 / H37Rv), UniProt P9WFK7); assay: Inhibition of Mycobacterium tuberculosis Eis assessed as Eis-mediated kanamycin acetylation preincubated for 10 mins followed by substrate addition and measured for 2 to 5 mins using acetyl-CoA as substrate in presence of kanamycin by UV-Vis spectroscopy analysis
T1 sequence (P9WFK7 whole entry): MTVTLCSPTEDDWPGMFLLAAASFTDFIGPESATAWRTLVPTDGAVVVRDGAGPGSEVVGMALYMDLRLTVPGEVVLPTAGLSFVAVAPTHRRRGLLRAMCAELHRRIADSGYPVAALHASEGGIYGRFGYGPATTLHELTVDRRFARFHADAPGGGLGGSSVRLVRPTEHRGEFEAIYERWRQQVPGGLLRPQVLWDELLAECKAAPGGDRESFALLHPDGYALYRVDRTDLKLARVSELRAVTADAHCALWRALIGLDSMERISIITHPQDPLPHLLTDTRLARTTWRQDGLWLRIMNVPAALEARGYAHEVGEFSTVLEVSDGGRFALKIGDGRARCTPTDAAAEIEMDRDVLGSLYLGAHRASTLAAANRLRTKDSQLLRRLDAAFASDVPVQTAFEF
Outline: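 Recombinant Eis (1 µM) mixed with KAN (400 µM) in 50 mM Tris-HCl pH 8.0 and preincubated 10 min with 5-fold serially diluted inhibitor (10% DMSO in buffer). Reaction started with AcCoA and DTNB (2 mM each, as added). Absorbance read every 30 s for 20 min. Initial rates (first 2-5 min) fitted to Hill plot for IC50. At least triplicate.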

[2] = system: Mycolicibacterium smegmatis; assay: Antibacterial activity against Mycobacterium smegmatis mc2 155 assessed as inhibition of bacterial growth incubated upto 3 weeks hrs by resazurin dye based double-dilution method; assay type: functional; conditions: mc2 155, 504 h
Outline: (§1)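 Double-dilution broth MIC. Media: M. smegmatis, Mueller-Hinton; M. abscessus, 7H9 + 0.05% Tween80 + 0.4% glycerol; mc²6230, 7H9 + 0.05% tyloxapol, 0.5% glycerol, 10% OADC, 0.2% casamino acids, 24 µg/mL pantothenate; other mycobacteria, 7H9 + 0.05% Tween80, 0.4% glycerol, 10% ADC. Inoculum from agar set to 0.5 McFarland, then diluted 1:100.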

[3] = system: Mycobacteroides abscessus; assay: Antibacterial activity against Mycobacterium abscessus ATCC 19977 assessed as inhibition of bacterial growth incubated upto 3 weeks hrs by resazurin dye based double-dilution method; assay type: functional; conditions: ATCC 19977, 504 h; outline: as §1
[4] = system: Mycobacterium intracellulare; assay: Antibacterial activity against Mycobacterium intracellulare ATCC 13950 assessed as inhibition of bacterial growth incubated upto 3 weeks hrs by resazurin dye based double-dilution method; assay type: functional; conditions: ATCC 13950, 504 h; outline: as §1
[5] = system: Mycobacterium avium; assay: Antibacterial activity against Mycobacterium avium ATCC 25921 assessed as inhibition of bacterial growth incubated upto 3 weeks hrs by resazurin dye based double-dilution method; assay type: functional; conditions: ATCC 25921, 504 h; outline: as §1
[6] = system: Mycobacterium tuberculosis; assay: Antibacterial activity against Mycobacterium tuberculosis H37Ra ATCC NRS22 assessed as inhibition of bacterial growth incubated upto 3 weeks hrs by resazurin dye based double-dilution method; assay type: functional; conditions: H37Ra ATCC NRS22, 504 h; outline: as §1
[7] = system: Mycobacterium tuberculosis; assay: Potentiation of kanamycin-induced antibacterial activity against Mycobacterium tuberculosis H37Rv assessed as kanamycin MIC incubated for 1 day followed by kanamycin addition for 6 days and by Alamar blue assay; assay type: functional; conditions: 168 h, time 7 day
Outline: (§2)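 Mtb in 7H9 + 10% ADC, 0.05% Tween 80, 0.4% glycerol at 37 °C. Inoculum adjusted to OD600 0.2, diluted 1:25. Cells preincubated 24 h at 37 °C with compound (100 µL of 200 µM solution). KAN then added: H37Rv at 2.5 and 1.25 µg/mL; K204 at 10, 5, 2.5, 1.25 µg/mL. Incubated 6 days, AlamarBlue added, colour read at 24 and 48 h. MIC = lowest KAN with no colour change. At least twice in duplicate.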

[8] = system: Mycobacterium tuberculosis; assay: Potentiation of kanamycin-induced antibacterial activity against Mycobacterium tuberculosis K204 assessed as kanamycin MIC incubated for 1 day followed by kanamycin addition for 6 days and by Alamar blue assay; assay type: functional; conditions: K204, 168 h, time 7 day; outline: as §2

| SMILES | IC50 [1] [µM] | MIC [2] [µM] | MIC [3] [µM] | MIC [4] [µM] | MIC [5] [µM] | MIC [6] [µM] | MIC [7] [µg/mL] | MIC [8] [µg/mL] |
| --- | --- | --- | --- | --- | --- | --- | --- | --- |
| CC(C)c1ccc(C(=O)CCCN2CCC(O)(c3ccc(Cl)cc3)CC2)cc1 | > 200 | 15.6 (≈ 6.24 µg/mL) | 31.3 (≈ 12.5 µg/mL) | 7.8 (≈ 3.12 µg/mL) | > 62.5 | 7.8 (≈ 3.12 µg/mL) | – | – |
| CC1CCCCN1CCCOc1ccc(F)cc1 (stereo unspecified) | > 200 | 15.6 (≈ 3.92 µg/mL) | > 62.5 | 7.8 (≈ 1.96 µg/mL) | 15.6 (≈ 3.92 µg/mL) | 7.8 (≈ 1.96 µg/mL) | – | – |
| CC1CC(C)CN(CCCC(=O)c2ccc(C(C)(C)C)cc2)C1 (stereo unspecified) | 200 | 62.5 (≈ 19.7 µg/mL) | 62.5 (≈ 19.7 µg/mL) | 62.5 (≈ 19.7 µg/mL) | 62.5 (≈ 19.7 µg/mL) | 31.3 (≈ 9.88 µg/mL) | – | – |
| O=C(CCCN1CCC(O)(c2ccc(Br)cc2)CC1)c1ccccc1 | 2.2 | > 62.5 | > 62.5 | > 62.5 | > 62.5 | 62.5 (≈ 25.1 µg/mL) | ≤ 1.25 | 10 |
| COc1ccc(C(=O)CCCN2CCC(O)(c3ccc(Br)cc3)CC2)cc1 | 5.6 | > 62.5 | > 62.5 | > 62.5 | 62.5 (≈ 27 µg/mL) | 31.3 (≈ 13.5 µg/mL) | ≤ 1.25 | > 10 |
| O=C(CCCN1CC=C(n2c(=O)[nH]c3ccccc32)CC1)c1ccc(F)cc1 [DROPERIDOL] | 12.2 | > 62.5 | > 62.5 | > 62.5 | > 62.5 | 31.3 (≈ 11.9 µg/mL) | – | – |
| O=C(CCCN1CCC(c2ccc(Cl)cc2)CC1)c1ccc(F)cc1 | 1.1 | > 62.5 | > 62.5 | 31.3 (≈ 11.3 µg/mL) | > 62.5 | 62.5 (≈ 22.5 µg/mL) | – | – |
| O=C(CCCN1CCC(O)CC1)c1ccc(F)cc1 | 0.69 | > 62.5 | > 62.5 | > 62.5 | > 62.5 | > 62.5 | – | – |
| N=C(N)NCCCC(=O)c1ccc(F)cc1 | 1.1 | > 62.5 | > 62.5 | > 62.5 | > 62.5 | 31.3 (≈ 6.99 µg/mL) | – | – |
| O=C(CCCN1CCC(O)(c2ccc(Cl)cc2)CC1)c1ccccc1 | 5.3 | > 62.5 | > 62.5 | > 62.5 | 62.5 (≈ 22.4 µg/mL) | 62.5 (≈ 22.4 µg/mL) | ≤ 1.25 | > 10 |
| Cc1ccc(C(=O)CCCN2CCC(O)(c3ccc(Cl)cc3)CC2)cc1 | 100 | 62.6 (≈ 23.3 µg/mL) | > 62.5 | > 62.5 | > 62.5 | 31.3 (≈ 11.6 µg/mL) | – | – |
| COc1ccc(C(=O)CCCN2CCC(O)(c3ccc(F)cc3)CC2)cc1 | 42 | > 62.5 | > 62.5 | > 62.5 | > 62.5 | > 62.5 | ≤ 1.25 | > 10 |
| CCc1ccc(C(=O)CCCN2CCC(O)(c3ccc(Cl)cc3)CC2)cc1 | 40 | 15.6 (≈ 6.02 µg/mL) | 62.5 (≈ 24.1 µg/mL) | 15.6 (≈ 6.02 µg/mL) | 62.5 (≈ 24.1 µg/mL) | 15.6 (≈ 6.02 µg/mL) | – | – |
